Results from ChEMBL document CHEMBL4346701, “Synthesis and biological evaluation of tryptophan-derived rhodanine derivatives as PTP1B inhibitors and anti-bacterial agents” (Eur J Med Chem, 2019).
≈ marks a conversion by molar mass, not a printed value.

How the values were obtained:
[1] = tested on: Staphylococcus aureus; assay: Antibacterial activity against Staphylococcus aureus KCTC503 assessed as reduction in bacterial cell growth incubated for 24 hrs by ELISA; format: functional; settings: KCTC503, 24 h
In short: (§1)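 MICs determined by serial dilution in 96-well microtiter plates. The strain panel included Gram-positive S. aureus strains and multidrug-resistant clinical isolates. Gatifloxacin, moxifloxacin, norfloxacin and oxacillin served as antibacterial positive controls.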

[2] = tested on: Candida albicans; assay: Antifungal activity against Candida albicans 7535 assessed as reduction in bacterial cell growth incubated for 24 hrs by ELISA; format: functional; settings: Candida albicans, 7535, 24 h
In short: (§2)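 MIC determined by serial dilution in 96-well microtiter plates. Strains used were E. coli 1924 and P. aeruginosa 2742 (Gram-negative), S. mutans 3289 (Gram-positive) and the fungus C. albicans 7535. Gatifloxacin, moxifloxacin, norfloxacin and oxacillin served as antibacterial reference agents, and fluconazole as the antifungal reference.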

[3] = tested on: Staphylococcus aureus; assay: Antibacterial activity against Staphylococcus aureus KCTC209 assessed as reduction in bacterial cell growth incubated for 24 hrs by ELISA; format: functional; settings: KCTC209, 24 h; in short: as §1
[4] = tested on: Escherichia coli; assay: Antibacterial activity against Escherichia coli 1924 assessed as reduction in bacterial cell growth incubated for 24 hrs by ELISA; format: functional; settings: Escherichia coli, 1924, 24 h; in short: as §2
[5] = tested on: Staphylococcus aureus; assay: Antibacterial activity against Quinolone-resistant Staphylococcus aureus CCARM 3505 assessed as reduction in bacterial cell growth incubated for 24 hrs by ELISA; format: functional; settings: CCARM 3505, 24 h; in short: as §1
[6] = tested on: Staphylococcus aureus; assay: Antibacterial activity against Methicillin-resistant Staphylococcus aureus CCARM 3167 assessed as reduction in bacterial cell growth incubated for 24 hrs by ELISA; format: functional; settings: CCARM 3167, 24 h; in short: as §1
[7] = tested on: Streptococcus mutans; assay: Antibacterial activity against Streptococcus mutans KCTC3289 assessed as reduction in bacterial cell growth incubated for 24 hrs by ELISA; format: functional; settings: KCTC3289, 24 h; in short: as §2
[8] = target: T1, Tyrosine-protein phosphatase non-receptor type 1 (Homo sapiens, UniProt P18031); assay: Inhibition of human recombinant GST-tagged PTP1B expressed in Escherichia coli BL21 (DE3) using pNPP as substrate measured for 2 mins by colorimetric analysis
T1 sequence (P18031 whole entry): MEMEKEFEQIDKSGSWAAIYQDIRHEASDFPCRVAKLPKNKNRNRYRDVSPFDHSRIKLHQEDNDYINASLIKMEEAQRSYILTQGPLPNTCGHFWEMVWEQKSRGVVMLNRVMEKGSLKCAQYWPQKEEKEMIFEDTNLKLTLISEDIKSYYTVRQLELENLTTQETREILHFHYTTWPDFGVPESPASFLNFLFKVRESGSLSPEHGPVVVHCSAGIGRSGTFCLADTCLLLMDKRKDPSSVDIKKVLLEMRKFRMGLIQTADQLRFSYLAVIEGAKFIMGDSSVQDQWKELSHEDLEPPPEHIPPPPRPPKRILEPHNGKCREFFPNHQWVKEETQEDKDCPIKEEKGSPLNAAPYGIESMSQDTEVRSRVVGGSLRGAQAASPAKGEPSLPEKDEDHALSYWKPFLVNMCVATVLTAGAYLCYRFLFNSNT

[9] = tested on: Staphylococcus aureus; assay: Antibacterial activity against Quinolone-resistant Staphylococcus aureus CCARM 3519 assessed as reduction in bacterial cell growth incubated for 24 hrs by ELISA; format: functional; settings: CCARM 3519, 24 h; in short: as §1
[10] = tested on: Staphylococcus aureus; assay: Antibacterial activity against Methicillin-resistant Staphylococcus aureus CCARM 3506 assessed as reduction in bacterial cell growth incubated for 24 hrs by ELISA; format: functional; settings: CCARM 3506, 24 h; in short: as §1
[11] = tested on: Staphylococcus aureus; assay: Antibacterial activity against Staphylococcus aureus RN4220 assessed as reduction in bacterial cell growth incubated for 24 hrs by ELISA; format: functional; settings: RN4220, 24 h; in short: as §1
[12] = tested on: Pseudomonas aeruginosa; assay: Antibacterial activity against Pseudomonas aeruginosa 2742 assessed as reduction in bacterial cell growth incubated for 24 hrs by ELISA; format: functional; settings: Pseudomonas aeruginosa, 2742, 24 h; in short: as §2

| Structure (SMILES) | MIC [1] [µg/mL] | MIC [2] [µg/mL] | MIC [3] [µg/mL] | MIC [4] [µg/mL] | MIC [5] [µg/mL] | MIC [6] [µg/mL] | MIC [7] [µg/mL] | IC50 [8] [µM] | MIC [9] [µg/mL] | MIC [10] [µg/mL] | MIC [11] [µg/mL] | MIC [12] [µg/mL] |
| --- | --- | --- | --- | --- | --- | --- | --- | --- | --- | --- | --- | --- |
| O=C(O)C(Cc1c[nH]c2ccccc12)N1C(=O)/C(=C/c2cccc(OCc3ccc(Cl)cc3Cl)c2)SC1=S (configuration not stated) | 8 (≈ 13.7 µM) | > 64 | 4 (≈ 6.85 µM) | 8 (≈ 13.7 µM) | 4 (≈ 6.85 µM) | 8 (≈ 13.7 µM) | 4 (≈ 6.85 µM) | 1.7 | 4 (≈ 6.85 µM) | 8 (≈ 13.7 µM) | 4 (≈ 6.85 µM) | > 64 |
| COc1ccc(COc2ccc3cc(/C=C4\SC(=S)N(C(Cc5c[nH]c6ccccc56)C(=O)O)C4=O)ccc3c2)cc1 (configuration not stated) | – | > 64 | – | 16 (≈ 26.9 µM) | 8 (≈ 13.5 µM) | 8 (≈ 13.5 µM) | 8 (≈ 13.5 µM) | 1.45 | 8 (≈ 13.5 µM) | 8 (≈ 13.5 µM) | 8 (≈ 13.5 µM) | > 64 |
| COc1cccc(COc2ccc3cc(/C=C4\SC(=S)N(C(Cc5c[nH]c6ccccc56)C(=O)O)C4=O)ccc3c2)c1 (configuration not stated) | – | > 64 | – | 16 (≈ 26.9 µM) | 8 (≈ 13.5 µM) | 8 (≈ 13.5 µM) | 8 (≈ 13.5 µM) | 1.67 | 16 (≈ 26.9 µM) | 16 (≈ 26.9 µM) | 8 (≈ 13.5 µM) | > 64 |
| O=C(O)C(Cc1c[nH]c2ccccc12)N1C(=O)/C(=C/c2ccc(OCc3ccc(Cl)cc3Cl)cc2)SC1=S (configuration not stated) | 8 (≈ 13.7 µM) | > 64 | 4 (≈ 6.85 µM) | 8 (≈ 13.7 µM) | 8 (≈ 13.7 µM) | 8 (≈ 13.7 µM) | 8 (≈ 13.7 µM) | 3.38 | 16 (≈ 27.4 µM) | 8 (≈ 13.7 µM) | 4 (≈ 6.85 µM) | > 64 |
| COc1cc(/C=C2\SC(=S)N(C(Cc3c[nH]c4ccccc34)C(=O)O)C2=O)ccc1OCc1ccc(Br)cc1 (configuration not stated) | 4 (≈ 6.41 µM) | > 64 | 4 (≈ 6.41 µM) | 8 (≈ 12.8 µM) | 4 (≈ 6.41 µM) | 4 (≈ 6.41 µM) | 8 (≈ 12.8 µM) | 3.18 | 8 (≈ 12.8 µM) | 4 (≈ 6.41 µM) | 4 (≈ 6.41 µM) | > 64 |
| Cc1ccc(COc2ccc(/C=C3\SC(=S)N(C(Cc4c[nH]c5ccccc45)C(=O)O)C3=O)cc2)cc1 (configuration not stated) | 8 (≈ 15.1 µM) | > 64 | 4 (≈ 7.57 µM) | 8 (≈ 15.1 µM) | 8 (≈ 15.1 µM) | 8 (≈ 15.1 µM) | 4 (≈ 7.57 µM) | 5.93 | 16 (≈ 30.3 µM) | 8 (≈ 15.1 µM) | 4 (≈ 7.57 µM) | > 64 |
| COc1cc(/C=C2\SC(=S)N(C(Cc3c[nH]c4ccccc34)C(=O)O)C2=O)ccc1OCc1ccccc1 (configuration not stated) | 8 (≈ 14.7 µM) | > 64 | 8 (≈ 14.7 µM) | 16 (≈ 29.4 µM) | 8 (≈ 14.7 µM) | 8 (≈ 14.7 µM) | 8 (≈ 14.7 µM) | 5.77 | 16 (≈ 29.4 µM) | 8 (≈ 14.7 µM) | 8 (≈ 14.7 µM) | > 64 |
| O=C(O)C(Cc1c[nH]c2ccccc12)N1C(=O)/C(=C/c2ccc3cc(OCc4cccc(Cl)c4)ccc3c2)SC1=S (configuration not stated) | – | > 64 | – | 2 (≈ 3.34 µM) | 8 (≈ 13.4 µM) | 2 (≈ 3.34 µM) | 2 (≈ 3.34 µM) | 0.72 | 8 (≈ 13.4 µM) | 4 (≈ 6.68 µM) | 4 (≈ 6.68 µM) | > 64 |
| O=C(O)C(Cc1c[nH]c2ccccc12)N1C(=O)/C(=C/c2cccc(OCc3ccccc3)c2)SC1=S (configuration not stated) | 8 (≈ 15.5 µM) | > 64 | 8 (≈ 15.5 µM) | 8 (≈ 15.5 µM) | 8 (≈ 15.5 µM) | 8 (≈ 15.5 µM) | 8 (≈ 15.5 µM) | 8.23 | 8 (≈ 15.5 µM) | 8 (≈ 15.5 µM) | 4 (≈ 7.77 µM) | > 64 |
| COc1c(N2C[C@@H]3CCCN[C@@H]3C2)c(F)cc2c(=O)c(C(=O)O)cn(C3CC3)c12 [MOXIFLOXACIN] | 2 (≈ 4.98 µM) | 0.5 (≈ 1.25 µM) | – | – | – | – | 0.25 (≈ 0.623 µM) | – | 4 (≈ 9.96 µM) | – | 0.25 (≈ 0.623 µM) | – |
| OC(Cn1cncn1)(Cn1cncn1)c1ccc(F)cc1F [FLUCONAZOLE] | – | 1 (≈ 3.27 µM) | – | – | – | – | – | – | – | – | – | – |
| CCn1cc(C(=O)O)c(=O)c2cc(F)c(N3CCNCC3)cc21 [NORFLOXACIN] | – | – | – | – | > 64 | 8 (≈ 25.1 µM) | – | – | > 64 | 4 (≈ 12.5 µM) | – | – |
